The values below come from PMC3766433 (Journal of neurochemistry, 2013).

The term EC50 denotes the midpoint of the concentration-response curve. A higher EC50 goes with lower potency in that assay.

Common to all, as to assay type: binding
Experiment [1] concerns the target T1, Munc13-1 C1 (WT) (Rattus norvegicus, UniProt Q62768). The experiment is described as follows: photolabeling, LC-MS/MS. Conditions: covalent (photoaffinity), site Glu-582.
The target of experiment [2] is Munc13-1 C1 (WT) (Rattus norvegicus, UniProt Q62768, E582H). In words: intrinsic fluorescence quenching, logistic fit. A digest of the protocol: (§1)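 GST-fused Munc13-1 C1 domain (wild type or Glu-582 mutant) was expressed in E. coli BL21 DE3 gold, affinity-purified and thrombin-cleaved. Protein was held at 1 μM in 50 mM Tris, 100 mM NaCl, pH 7.4. Alcohols were added neat or from a 0.25 M DMSO stock, at 1–250, 1–150 or 1–5 mM depending on the alcohol. After 15 min incubation, samples were excited at 280 nm. Emission at 348–350 nm was buffer-corrected and fitted to a logistic equation; runs were done in triplicate.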

In experiment [3] the target is Munc13-1 C1 (WT) (Rattus norvegicus, UniProt Q62768, E582A). In words: intrinsic fluorescence quenching, logistic fit. A digest of the protocol:
as §1

For experiment [4], the target named is T1, Munc13-1 C1 (WT). The experiment is described as follows: intrinsic fluorescence quenching, logistic fit. Summed up:
as §1

The target in experiment [5] is Munc13-1 C1 (WT) (Rattus norvegicus, UniProt Q62768, E582L). The experiment is described as follows: intrinsic fluorescence quenching, logistic fit. A digest of the protocol:
as §1

With `CC1(CCO)N=N1` [3-azibutanol], the “photolabeling, LC-MS/MS; fluorescence quenching” value at Munc13-1 C1 (WT) [1] is recorded as 3-azibutanol labeled the Munc13-1 C1 at the Glu-582 site.

As to `CCCCO` [Butanol], the EC50 worked out at 75.3 ± 1.9 mM at Munc13-1 C1 (WT) [2], 59.9 ± 0.9 mM on Munc13-1 C1 (WT) [3], 25.8 ± 1.1 mM at Munc13-1 C1 (WT) [4] and 70.5 ± 1.8 mM on Munc13-1 C1 (WT) [5].

`CCO` [Ethanol] gave a concentration giving a half-maximal response (EC50) at Munc13-1 C1 (WT) [4] of 51.7 ± 2.8 mM.

For `CCCCCCCCO` [Octanol], the EC50 at Munc13-1 C1 (WT) [2] worked out at 1.1 ± 0.07 mM; on Munc13-1 C1 (WT) [3], 2.6 ± 0.2 mM; on Munc13-1 C1 (WT) [4], 0.7 ± 0.03 mM; at Munc13-1 C1 (WT) [5] it was 3.3 ± 0.06 mM.
